Assay results taken from publication PMC11565791 (bioRxiv, 2025).
Numbering of substitutions follows the chain as printed. Names may count otherwise.

Key:
[1] = system: nucleation 'green' reporter (SF-GFP); assay: Flow cytometry, MAT ΔREIII HSS 'green' nucleation reporter; format: cell-based, Schizosaccharomyces pombe; settings: separate experiment with Δckb1, SFigure 1J–L
Outline: (§1)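 Strains from −80°C stocks were revived on YES plates. Cells were grown overnight in 200 μL YES at 32°C to saturation. The next morning they were diluted 1:25 in YES into mid-log phase and analysed by flow cytometry for single-cell reporter fluorescence. Compensation and analysis followed a prior protocol.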

[2] = system: spreading 'orange' reporter (mKO2); assay: Flow cytometry, MAT ΔREIII HSS 'orange' spreading reporter; format: cell-based, Schizosaccharomyces pombe; settings: for spreading phenotype: Figure 3E-J run (fully separate from Figure 1)
Outline: as §1

H3Kc9me3 mononucleosomes = assay: Fluorescence polarization, H3Kc9me3; format: binding; settings: for specificity for H3K9me3 mark on nucleosomes: H3Kc9me3 vs H3K9me0 nucleosomes; for tighter binding to H3Kc9me3 nucleosome than to H3K9me3 peptide: Kd nucleosome vs Kd tail peptide
[3] = system: H3K9me3 peptide (fluoresceinated H3 1-20); settings: H3K9me3 vs H3K9me0 peptide; ref Canzio et al. 2011; cited from earlier work
[4] = system: pSwi6 S18/24A (CKII-phosphorylated) (Schizosaccharomyces pombe); assay: fluorescence polarization
[5] = system: unpSwi6 (unphosphorylated Swi6) (Schizosaccharomyces pombe); assay: fluorescence polarization; settings: histone H3K9 unmethylated
[6] = system: H3K9me3 peptide (fluoresceinated H3 1-20); assay: Fluorescence polarization, H3K9me3 tail peptide; format: binding
Outline: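 Fluoresceinated H3 1–20 K9me3 or K9me0 peptide was fixed at 100 nM. Purified Swi6, unphosphorylated or CK2-phosphorylated, was titrated at 0–200 μM. Fluorescence polarization was read at ex 485 / em 528 nm; Kd derived by curve fitting.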

[7] = system: pSwi6 (CKII-phosphorylated Swi6) (Schizosaccharomyces pombe); assay: fluorescence polarization; settings: histone H3 Kc9me3 (methyl-lysine analog)
genomic loci = assay: anti-pS18-pS24 ChIP-seq; format: cell-based, S. pombe; settings: wildtype; SFigure 8F
Outline: (§2)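 FLAG ChIP: strains express FLAG-tagged Swi6 variants; IP with M2 anti-FLAG. pS18-pS24 ChIP: untagged strains; IP with anti-pS18-pS24 antibody; lysis buffer also contains 0.1 mM orthovanadate and 60 mM β-glycerophosphate. Both: grown to saturation in YES at 32°C, then 2 h at 18°C. 600×10^6 cells fixed with 1.5 mM EGS (30 min), then 1% formaldehyde (30 min). Drosophila spike-in added; three technical replicates; spike-in-adjusted cpm.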

SEC-MALS + cross-linking = molecular target: the molecule itself; assay: SEC-MALS + cross-linking
H3K9me2 = H3K9me2 ChIP-seq; format: cell-based, S. pombe
Outline: (§3)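 Cells were grown overnight in YES at 32°C to saturation, diluted to OD 0.03 and grown to OD 1. 300×10^6 cells were fixed with 1% formaldehyde only and quenched with glycine. Chromatin was bead-beaten and sheared, then immunoprecipitated overnight at 4°C with anti-H3K9me2 or anti-H3K9me3. Reverse-crosslinked with proteinase K at 65°C. 40 bp paired-end reads; ChIP/input signal, mean of three repeats with 95% CI.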

H3K9me3 = H3K9me3 ChIP-seq; format: cell-based, S. pombe
Outline: as §3

[8] = system: genomic loci (nucleators, spreading zones, euchromatin); assay: FLAG-Swi6 ChIP-seq; format: cell-based, S. pombe; settings: for FLAG-Swi6 accumulation at nucleation sites versus wildtype: spike-in normalized, Figure 5B
Outline: as §2

heterochromatin foci = assay: Swi6-GFP live cell imaging of nuclear foci; format: cell-based, S. pombe; settings: Figure 4E,F
Outline: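 Swi6-GFP strains in a Sad1-mKO2 background were grown on YES 225 agar at 32°C for 3–5 days. Cells were then cultured in liquid YES 225 at 30°C with 250 rpm shaking to OD 0.2–0.6 before live-cell imaging.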

[9] = MAT ΔREIII HSS, mean of three repeats

For “wildtype swi6: wildtype swi6 open reading frame in MAT ΔREIII HSS strain [reference compound]”, the “'green' (nucleation) reporter cells ON” value [1] was 0.36% and the “'orange' (spreading) reporter cells ON” value ([2]; separate experiment with Δckb1, SFigure 1J–L) was 7.04%.

For “unpSwi6: recombinant Swi6 expressed in E. coli without CKII, His tag removed by TEV”, the “specificity for H3K9me3 mark on nucleosomes” value (H3Kc9me3 mononucleosomes) is listed as 19.4 X, the “tighter binding to H3Kc9me3 nucleosome than to H3K9me3 peptide” value (H3Kc9me3 mononucleosomes) is listed as 68 X and the “specificity for H3K9me3 peptide, previously reported” value [3] is listed as ~ 130 X.

Work on H3K9me0 mononucleosome, 601 DNA 147 bp yielded a binding signal (relative Kd (pSwi6 on H3Kc9me3 = 1)) ([4]; histone H3K9 unmethylated) of 1.67 and a Kd [5] of 2330 nM.

With “pSwi6: Swi6 co-expressed with Casein Kinase II (CKII) in E. coli” the “decrease in nucleosome affinity by phosphorylation, overall (pSwi6 vs unpSwi6)” value (H3Kc9me3 mononucleosomes; Figure 4D) was 12 X, the “specificity for H3K9me3 mark on nucleosomes” value (H3Kc9me3 mononucleosomes) was 19 X and the “tighter binding to H3Kc9me3 nucleosome than to H3K9me3 peptide” value (H3Kc9me3 mononucleosomes) was 1.7 X. For the same molecule, the “specificity for H3K9me3 peptide” value ([6]; H3K9me3 vs H3K9me0 peptide) was ~ 93 X and the “preference for H3K9me3 versus H3K9me2 peptides” value ([6]; SFigure 4C) was ~ 2.2 X.

For “H3Kc9me3 (MLA) mononucleosome, 601 DNA 147 bp”, the binding signal (relative Kd (pSwi6 on H3Kc9me3 = 1)) ([4]; histone H3 Kc9me3 (methyl-lysine analog)) was 0.38 and the binding signal (relative Kd (reference)) [7] was 1.

For “FLAG-Swi6: 3XFLAG tagged wildtype Swi6 at endogenous locus”, the “pS18-pS24 pool versus overall FLAG-Swi6 accumulation” value (genomic loci) was “no significant differences in accumulation between the overall Swi6 pool and the pS18-pS24 pool”.

B1: phosphorylated Swi6 (pSwi6) (natural protein)
chain: MKKGGVRSYRRSSTSKRSVIDDDSEPELPSMTKEAIASHKADSGSSDNEVESDHESKSSSKKLKENAKEEEGGEEEEEDEYVVEKVLKHRMARKGGGYEYLLKWEGYDDPSDNTWSSEADCSGCKQLIEAYWNEHGGRPEPSKRKRTARPKKPEAKEPSPKSRKTDEDKHDKDSNEKIEDVNEKTIKFADKSQEEFNENGPPSGQPNGHIESDNESKSPSQKESNESEDIQIAETPSNVTPKKKPSPEVPKLPDNRELTVKQVENYDSWEDLVSSIDTIERKDDGTLEIYLTWKNGAISHHPSTITNKKCPQKMLQFYESHLTFRENE
In the case of B1, the “stoichiometry N” value (SEC-MALS + cross-linking) is reported as 8.

B2: swi6^S18/24A: swi6 mutant S18A and S24A (protein, UniProt P40381 1-328, looked up, variant S18A S24A)
Chromatin-associated protein …: B1 chain with S18A, S24A
In the case of B2, the “H3K9me2 in nucleators versus wildtype” value (H3K9me2; 300bp bins, SFigure 2) is reported as “H3K9me2 is elevated in almost all nucleators”, the “H3K9me2 level at MAT locus” value (H3K9me2; [9]) is reported as “maintained similar levels of H3K9me2 to wildtype swi6” and the “distance to the left of tlh2 at which H3K9me2 levels begin to drop” value (H3K9me2; tel IIR, relative to wildtype) is reported as ~ 6.4 kb. The “H3K9me3 level at MAT locus” value (H3K9me3; [9]) was “much more closely mirrored Δswi6”, the “H3K9me2 and H3K9me3 at mei4” value (H3K9me3; heterochromatin island mei4, SFigure 3A) was “no distinguishable differences” and the “spreading phenotype” value [2] was “more severe spreading defect than the oligomerization surface mutants alone”.

B3: swi6^loopX-S18/24A: double mutant of loopX and S18/24A (protein, UniProt P40381 1-328, looked up, variant S18A S24A R93A K94A)
Chromatin-associated protein …: B1 chain with S18A, S24A, R93A, K94A
With B3 the “spreading phenotype” value [2] was “largely mimics that of swi6^S18/24A”.

B4: FLAG-Swi6^S18/24A: 3XFLAG tagged Swi6 S18/24A (protein, UniProt P40381 1-328, looked up, variant S18A S24A)
Chromatin-associated protein …: B1 chain with S18A, S24A
modifications: 3XFLAG tag
In the case of B4, the “FLAG-Swi6 accumulation at nucleation sites versus wildtype” value [8] is reported as “decline in accumulation”, the “FLAG-Swi6 accumulation at cen I & II” value ([8]; versus wildtype, Figure 5E, SFigure 7A) is reported as “accumulates less than wildtype within previously mapped siRNA generating centers” and the “FLAG-Swi6 accumulation at H3K9me2-negative loci” value ([8]; versus wildtype, Figure 5F,G) is reported as “accumulates above wildtype at several H3K9me2 negative loci”.

B5: FLAG-Swi6^6S/A: 3XFLAG tagged Swi6 S18/24/117–220A (protein, UniProt P40381 1-328, looked up, variant S18A S24A S117A S192A S212A S220A)
Chromatin-associated protein …: B1 chain with S18A, S24A, S117A, S192A, S212A, S220A
modifications: 3XFLAG tag
With B5 the “FLAG-Swi6 accumulation at nucleation sites versus wildtype” value [8] was “decline in accumulation”.

B6: Swi6^6S/A -GFP: C-terminally super fold-GFP tagged Swi6 6S/A (protein, UniProt P40381 1-328, looked up, variant S18A S24A S117A S192A S212A S220A)
Chromatin-associated protein …: B1 chain with S18A, S24A, S117A, S192A, S212A, S220A
modifications: C-terminal superfolder GFP tag
With B6 the “partitioning relative to heterochromatin foci” value (heterochromatin foci) was “partition away from heterochromatin foci”.

B7: Swi6^S18/24A-GFP: C-terminally super fold-GFP tagged Swi6 S18/24A (protein, UniProt P40381 1-328, looked up, variant S18A S24A)
Chromatin-associated protein …: B1 chain with S18A, S24A
modifications: C-terminal superfolder GFP tag
With B7 the “partitioning relative to heterochromatin foci” value (heterochromatin foci) was “partition away from heterochromatin foci”.

B8: swi6^loopX: ARK loop in the CD mutant (R93A and K94A) (protein, UniProt P40381 1-328, looked up, variant R93A K94A)
Chromatin-associated protein …: B1 chain with R93A, K94A
With B8 the “spreading phenotype” value [2] was “moderate spreading defect”.
